# In publication PMC4930114 (ACS infectious diseases, 2015):
# Where two headings read alike, the source gives them in different places.
# What was measured:
# [1] = target: ROP18 (Toxoplasma gondii, UniProt Q2PAY2); assay: biochemical
# [2] = system: CDK3/cyclinE; details: 1 μM; ref GSK PKIS profiling (Table S1); cited from earlier work
# [3] = system: CDK2; details: 0.1 μM; ref GSK PKIS profiling (Figure S5); cited from earlier work
# [4] = system: MELK; details: 1 μM; ref GSK PKIS profiling (Table S1); cited from earlier work
# [5] = system: PDGFRβ; details: 0.1 μM; ref GSK PKIS profiling (Figure S5); cited from earlier work
# [6] = system: ROP18 function in T. gondii infected RAW macrophages (Irga6 recruitment to PVM); assay: Irga6; assay type: cell-based, Toxoplasma gondii; details: 10 μM; for proportion of Irga6 positive vacuoles, visual scoring, Δrop18 parasites: Δrop18, IFN-γ-activated RAW macrophages; for amount of Irga6 recruitment, quantitative immunofluorescence, Δrop18 parasites: Δrop18, vs DMSO vehicle
# Procedure, shortened: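 RAW264.7 macrophages on coverslips (10^5/well) primed 24 h with 100 U/ml mouse IFNγ plus 1 ng/ml LPS. RH Δku80 tachyzoites (wild type or rop18-disrupted) at 10^5/ml pretreated 30 min at 37°C with 10 μM test compound or 0.1% DMSO, then invaded 30 min. Formaldehyde-fixed, Triton-permeabilized, stained for TgAldolase and Irga6 (mAb 10D7). Irga6-positive vacuoles scored visually; intensity quantified over parasite/PVM region.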
# [7] = system: PDGFRα; details: 0.1 μM; ref GSK PKIS profiling (Figure S5); cited from earlier work
# [8] = system: TBK1; details: 1 μM; ref GSK PKIS profiling (Table S1); cited from earlier work
# [9] = system: RAW 264.7 macrophages; assay: MTS-based cell growth assay; details: Mus musculus, RAW264.7, 48 h, read-out: EC50 growth inhibition (MTS)
# [10] = system: RAW264.7 macrophages; assay: LDH release cytotoxicity; assay type: cell-based, mouse; details: 4 h incubation, 20 μM
# [11] = system: P. falciparum; details: 2 μM; cited from earlier work
# [12] = system: HepG2 hepatocarcinoma cells; details: 10 μM (48 h stated for compound 10); cited from earlier work
# [13] = system: P. falciparum 3D7 strain; details: 2 μM, 48 h; cited from earlier work
# [14] = system: P. falciparum Dd2 strain (a multidrug resistant strain); details: 2 μM, 48 h; cited from earlier work
# [15] = system: RAW264.7 macrophages; assay: Phase contrast microscopy of host cell morphology; assay type: cell-based, mouse; details: 10 μM, in as little as 30 min; rounding up and vesiculation
# [16] = IC50 μM FL-8, substrate peptide FL-8, same assay conditions as primary screen
# [17] = IC50 μM FL-E, substrate peptide FL-E, same assay conditions as primary screen
# Chain of ROP18 (Q2PAY2 98-554): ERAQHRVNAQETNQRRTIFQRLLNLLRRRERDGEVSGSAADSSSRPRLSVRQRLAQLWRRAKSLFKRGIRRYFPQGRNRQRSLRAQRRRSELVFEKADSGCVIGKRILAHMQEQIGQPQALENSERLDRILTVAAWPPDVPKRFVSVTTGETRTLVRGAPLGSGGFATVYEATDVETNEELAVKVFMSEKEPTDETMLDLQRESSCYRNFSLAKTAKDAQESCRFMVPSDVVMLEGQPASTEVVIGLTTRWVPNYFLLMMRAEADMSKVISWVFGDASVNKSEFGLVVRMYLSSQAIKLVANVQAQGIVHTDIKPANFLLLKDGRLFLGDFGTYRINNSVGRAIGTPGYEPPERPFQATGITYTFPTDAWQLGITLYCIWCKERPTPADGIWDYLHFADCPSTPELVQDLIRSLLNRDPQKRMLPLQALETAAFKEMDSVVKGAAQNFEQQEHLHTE
compound,measurement,setting,value
"NS(=O)(=O)c1ccc(N/C=C2\C(=O)Nc3ccc4ncsc4c32)cc1 [Compound 1, 4-[(7-hydroxy-6H-pyrrolo[2,3-g][1,3]benzothiazol-8-yl)methyleneamino]benzenesulfonamide]",IC50,[1]; [16],1.21 µM
same,IC50,[1]; [17],2.48 µM
"CC(C)COC(=O)c1ccc2c(c1)/C(=C/Nc1ccc(S(N)(=O)=O)cc1)C(=O)N2 [Compound 2, isobutyl 2-hydroxy-3-[(4-sulfamoylphenyl)iminomethyl]-1H-indole-5-carboxylate]",inhibition of CDK3/cyclinE,[2],> 90%
same,inhibition of CDK2,[3],> 50%
same,inhibition of MELK,[4],> 90%
same,Ki,[1],130 nM
same,IC50,[1]; [16],0.51 µM
same,IC50,[1]; [17],0.29 µM
same,inhibition of PDGFRβ,[5],> 50%
same,"proportion of Irga6 positive vacuoles, visual scoring, Δrop18 parasites",[6]; vs DMSO vehicle,did not lead to a significant increase or decrease
same,"amount of Irga6 recruitment, quantitative immunofluorescence, Δrop18 parasites",[6],did not lead to a significant increase or decrease
same,inhibition of PDGFRα,[7],> 50%
same,inhibition of TBK1,[8],> 90%
same,EC50,[9],7400 nM
"CC(C)(CO)CNC(=O)c1ccc2c(c1)C(=NNc1ccc(S(N)(=O)=O)cc1)C(=O)N2 [Compound 3, 2-hydroxy-N-(3-hydroxy-2,2-dimethyl-propyl)-3-(4-sulfamoylphenyl)azo-1H-indole-5-carboxamide]",IC50,[1]; [16],0.65 µM
same,IC50,[1]; [17],0.19 µM
"NS(=O)(=O)c1ccc(NN=C2C(=O)Nc3ccc(C(=O)NCc4ccncc4)cc32)cc1 [Compound 4, 2-hydroxy-N-(4-pyridylmethyl)-3-(4-sulfamoylphenyl)azo-1H-indole-5-carboxamide]",IC50,[1]; [16],> 10 µM
same,IC50,[1]; [17],2.66 µM
"O=S1(=O)CCc2ccc(Nc3nc(NC4CCNC4)nc4ccnc(O)c34)cc21 (stereo not shown) [Compound 5, 4-[(1,1-dioxo-2,3-dihydrobenzothiophen-6-yl)amino]-2-(pyrrolidin-3-ylamino)pyrido[4,3-d]pyrimidin-5-ol]",IC50,[1]; [16],> 10 µM
same,IC50,[1]; [17],4.02 µM
"Oc1nccc2nc(NC3CCNC3)nc(Nc3cc(Cl)cc(Cl)c3)c12 (stereo not shown) [Compound 6, 4-(3,5-dichloroanilino)-2-(pyrrolidin-3-ylamino)pyrido[4,3-d]pyrimidin-5-ol]",IC50,[1]; [16],> 10 µM
same,IC50,[1]; [17],7.49 µM
"O=c1[nH]ccc2nc(NC3CCCNC3)nc(Nc3ccc(S(=O)(=O)N4CCOCC4)cc3)c12 (stereo not shown) [Compound 7, 4-(4-morpholinosulfonylanilino)-2-(3-piperidylamino)pyrido[4,3-d]pyrimidin-5-ol]",Ki,[1],270 nM
same,IC50,[1]; [16],0.4 µM
same,IC50,[1]; [17],0.18 µM
same,"proportion of Irga6 positive vacuoles, visual scoring, wild type parasites","[6]; wild type (RH), IFN-γ-activated RAW macrophages, vs DMSO vehicle",did not result in a significant increase
same,"amount of Irga6 recruitment, quantitative immunofluorescence, wild type parasites","[6]; wild type (RH), vs DMSO vehicle",no significant increase
same,"proportion of Irga6 positive vacuoles, visual scoring, Δrop18 parasites",[6]; vs DMSO vehicle,caused a reduction
same,"amount of Irga6 recruitment, quantitative immunofluorescence, Δrop18 parasites",[6],significantly lower
same,increase in LDH release,[10],12%
same,inhibition of P. falciparum growth,[11],> 95%
same,growth inhibition of HepG2 cells,[12],13%
same,EC50,[9],14200 nM
"NS(=O)(=O)CCc1cccc(Nc2nccc(-c3c(-c4cccc(NC(=O)c5c(F)cccc5F)c4)nn4ccccc34)n2)c1 [Compound 8, 2,6-difluoro-<I>N</I>-[3-[3-[2-[3-(2-sulfamoylethyl)anilino]pyrimidin-4-yl]pyrazolo[1,5-a]pyridin-2-yl]phenyl]benzamide]",IC50,[1]; [16],0.63 µM
same,IC50,[1]; [17],0.94 µM
"CS(=O)(=O)Cc1ccc(Nc2nccc(-c3c(-c4cccc(NC(=O)C5CCCCC5)c4)nn4ncccc34)n2)cc1 [Compound 9, <I>N</I>-[3-[3-[2-[4-(methylsulfonylmethyl)anilino]pyrimidin-4-yl]pyrazolo[1,5-b]pyridazin-2-yl]phenyl]cyclohexanecarboxamide]",IC50,[1]; [16],> 10 µM
same,IC50,[1]; [17],> 10 µM
"CS(=O)(=O)Cc1ccc(Nc2nccc(-c3c(-c4cccc(NC(=O)c5c(F)cccc5F)c4)nn4ccccc34)n2)cc1 [Compound 10, 2,6-difluoro-<I>N</I>-[3-[3-[2-[4-(methylsulfonylmethyl)anilino]pyrimidin-4-yl]pyrazolo[1,5-a]pyridin-2-yl]phenyl]benzamide]",IC50,[1]; [16],2.83 µM
same,IC50,[1]; [17],1 µM
same,inhibition of 3D7 strain,[13],99%
same,growth inhibition of HepG2 cells,[12],78%
same,EC50,[9],1300 nM
same,inhibition of Dd2 strain,[14],75%
same,morphological damage to the host cells,[15],rapid morphological damage
"COc1ccc(NC(=O)Nc2nc(SCC(=O)C(C)(C)C)ns2)cc1 [Compound 11, 1-[3-(3,3-dimethyl-2-oxo-butyl)sulfanyl-1,2,4-thiadiazol-5-yl]-3-(4-methoxyphenyl)urea]",IC50,[1]; [16],> 10 µM
same,IC50,[1]; [17],6.44 µM
"Cc1cccc(Nc2nc(NC3CCCCC3N)ncc2C(N)=O)c1 (stereo not shown) [Compound 13, 2-[(2-aminocyclohexyl)amino]-4-(3-methylanilino)pyrimidine-5-carboxamide]",IC50,[1]; [16],> 10 µM
same,IC50,[1]; [17],6.66 µM
"C[C@]12O[C@H](C[C@]1(O)CO)n1c3ccccc3c3c4c(c5c6ccccc6n2c5c31)CNC4=O [Compound 14, (5S,6S,8R)-6-hydroxy-6-(hydroxymethyl)-5-methyl-5,6,7,8,14,15-hexahydro-13H-16-oxa-4b,8a,14-triaza-5,8-methanodibenzo[b,h]cycloocta[jkl]cyclopenta[e]-as-indacen-13-one, reference compound]",IC50,[1],0.16 µM
